The text below walks through data of ChEMBL document CHEMBL1125788, “Synthesis and ocular antihypertensive activity of new imidazolidine derivatives containing a beta-blocking side chain” (J Med Chem, 1991).

In experiment [1] the target is T1, Alpha-1A adrenergic receptor (Rattus norvegicus, UniProt P43140).
T1 sequence (P43140 whole entry): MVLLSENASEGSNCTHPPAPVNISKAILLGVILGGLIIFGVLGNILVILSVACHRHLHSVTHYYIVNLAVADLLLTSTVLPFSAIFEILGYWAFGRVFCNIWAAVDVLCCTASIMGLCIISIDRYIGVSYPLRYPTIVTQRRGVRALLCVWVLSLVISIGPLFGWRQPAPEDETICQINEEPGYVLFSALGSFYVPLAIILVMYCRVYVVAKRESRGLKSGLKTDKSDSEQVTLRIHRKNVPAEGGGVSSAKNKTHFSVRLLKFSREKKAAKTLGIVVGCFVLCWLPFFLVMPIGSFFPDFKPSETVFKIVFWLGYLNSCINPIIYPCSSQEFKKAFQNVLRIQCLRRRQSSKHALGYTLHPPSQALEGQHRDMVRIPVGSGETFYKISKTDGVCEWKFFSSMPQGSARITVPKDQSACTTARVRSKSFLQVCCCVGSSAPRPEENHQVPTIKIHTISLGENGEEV
The experiment in a line: The compound was tested for alpha-adrenergic activity against Alpha-1 adrenergic receptor from rat aorta. The following applies: read-out: pA2 (converted). The gist of the method: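 Isolated rat aorta strips at 2 g resting tension, stabilized about 1 h. Beta-receptors blocked with propranolol 10^-6 mol/L for 30 min. ED50 by Ariens–Van Rossum. Intrinsic activity = maximum response relative to norepinephrine. Antagonism as pA2 (Schild) or, if non-competitive, pD'2.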

For experiment [2], the target named is T2, Beta-1 adrenergic receptor (Cavia porcellus, UniProt B0FL73). The experiment in a line: The compound was tested for beta-adrenergic activity against Beta-1 adrenergic receptor from guinea pig left atria. The following applies: read-out: pA2 (converted). Summed up: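 Electrically paced isolated left atria (inotropy) from guinea pigs of 300-500 g, 2.5 Hz, 5 ms pulses at 50% above threshold. Phentolamine 3.15 × 10^-4 mmol/L in bath. Cumulative isoprenaline curves with ascorbic acid 1.13 × 10^-6 mol/L, before and after 30 min antagonist preincubation. Reported as pA2 or pD'2.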
T2 sequence (B0FL73 whole entry): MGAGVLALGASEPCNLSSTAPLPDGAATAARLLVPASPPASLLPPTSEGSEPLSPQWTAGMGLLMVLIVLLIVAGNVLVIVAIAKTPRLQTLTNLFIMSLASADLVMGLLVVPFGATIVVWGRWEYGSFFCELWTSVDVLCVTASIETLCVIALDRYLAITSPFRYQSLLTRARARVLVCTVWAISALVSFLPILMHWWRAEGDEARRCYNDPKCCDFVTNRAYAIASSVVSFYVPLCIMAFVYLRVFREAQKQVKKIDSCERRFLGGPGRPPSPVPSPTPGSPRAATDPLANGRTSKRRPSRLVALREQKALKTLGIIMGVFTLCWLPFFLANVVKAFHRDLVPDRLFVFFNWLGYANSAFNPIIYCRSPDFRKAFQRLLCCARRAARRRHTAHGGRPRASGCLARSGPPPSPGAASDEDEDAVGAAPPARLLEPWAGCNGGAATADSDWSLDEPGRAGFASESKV

Experiment [3] addresses T2, Beta-1 adrenergic receptor. Description: The compound was tested for beta-adrenergic activity against Beta-1 adrenergic receptor from guinea pig right atria. The conditions noted are these: read-out: pA2 (converted). Summed up:
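Spontaneously beating isolated right atria (chronotropy) from guinea pigs of 300-500 g. Phentolamine 3.15 × 10^-4 mmol/L in bath. Isoprenaline cumulative curves with ascorbic acid 1.13 × 10^-6 mol/L, before and after 30 min antagonist preincubation. Reported as pA2 or pD'2.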

Experiment [4] addresses Beta-2 adrenergic receptor (Cavia porcellus, UniProt Q8K4Z4). The experiment in a line: The compound was tested for beta-adrenergic activity against Beta-2 adrenergic receptor from guinea pig trachea.
The target in experiment [5] is T3, Alpha-1A adrenergic receptor (Rattus norvegicus) (UniProt P43140).
T3 sequence (whole entry): T1 sequence (P43140 whole entry)
The experiment in a line: Intrinsic activity expressed as ratio of maximum responses to the compound to the maximum response to norepinephrine; IN-Inactive up to a concentration of 1*10e-4 M. It is filed as functional. Summed up: (§1)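 Isolated rat aorta strips at 2 g resting tension, stabilized about 1 h. Beta-receptors blocked with propranolol 10^-6 mol/L for 30 min. Cumulative norepinephrine curve (10^-10 to 10^-7 mol/L) with ascorbic acid 1.13 × 10^-6 mol/L present. ED50 by Ariens–Van Rossum. Intrinsic activity = maximum response relative to norepinephrine. Antagonism as pA2 (Schild) or, if non-competitive, pD'2.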

In experiment [6] the target is T4, Adrenergic receptor alpha-2 (Homo sapiens) (UniProt P08913+P18825+P18089). The conditions noted are these: Cavia porcellus.
Experiment [7] addresses T4, Adrenergic receptor alpha-2 (Homo sapiens). The conditions noted are these: Cavia porcellus. This is another data set of the same source.
The target of experiment [8] is T3, Alpha-1A adrenergic receptor (Rattus norvegicus).
Experiment [9] addresses T5, Adrenergic receptor alpha-2 (Homo sapiens, UniProt P08913+P18825+P18089).
T5 sequence (P08913 whole entry): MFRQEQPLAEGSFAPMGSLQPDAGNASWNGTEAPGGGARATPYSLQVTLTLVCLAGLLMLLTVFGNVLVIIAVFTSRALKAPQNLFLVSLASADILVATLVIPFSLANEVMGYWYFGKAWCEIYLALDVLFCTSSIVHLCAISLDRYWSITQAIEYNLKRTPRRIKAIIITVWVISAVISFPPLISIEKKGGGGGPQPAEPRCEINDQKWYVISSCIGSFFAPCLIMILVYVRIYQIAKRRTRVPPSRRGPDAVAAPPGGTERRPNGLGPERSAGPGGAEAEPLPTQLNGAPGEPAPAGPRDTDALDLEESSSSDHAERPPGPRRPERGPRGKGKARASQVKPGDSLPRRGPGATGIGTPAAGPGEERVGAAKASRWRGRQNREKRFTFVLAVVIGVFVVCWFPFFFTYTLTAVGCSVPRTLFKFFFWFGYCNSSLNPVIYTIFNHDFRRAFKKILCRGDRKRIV
T5 sequence (P18825 whole entry): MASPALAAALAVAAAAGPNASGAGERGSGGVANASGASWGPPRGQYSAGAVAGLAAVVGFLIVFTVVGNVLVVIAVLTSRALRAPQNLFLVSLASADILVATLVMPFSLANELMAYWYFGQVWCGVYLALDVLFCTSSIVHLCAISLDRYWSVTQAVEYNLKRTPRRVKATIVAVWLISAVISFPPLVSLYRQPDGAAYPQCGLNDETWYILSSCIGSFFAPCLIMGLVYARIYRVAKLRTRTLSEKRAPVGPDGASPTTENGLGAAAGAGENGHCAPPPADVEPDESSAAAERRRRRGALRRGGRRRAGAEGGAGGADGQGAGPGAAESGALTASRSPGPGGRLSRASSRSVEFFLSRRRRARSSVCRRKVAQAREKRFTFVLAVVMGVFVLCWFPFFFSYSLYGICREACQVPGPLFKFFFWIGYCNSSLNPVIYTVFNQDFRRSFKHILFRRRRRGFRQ
T5 sequence (P18089 whole entry): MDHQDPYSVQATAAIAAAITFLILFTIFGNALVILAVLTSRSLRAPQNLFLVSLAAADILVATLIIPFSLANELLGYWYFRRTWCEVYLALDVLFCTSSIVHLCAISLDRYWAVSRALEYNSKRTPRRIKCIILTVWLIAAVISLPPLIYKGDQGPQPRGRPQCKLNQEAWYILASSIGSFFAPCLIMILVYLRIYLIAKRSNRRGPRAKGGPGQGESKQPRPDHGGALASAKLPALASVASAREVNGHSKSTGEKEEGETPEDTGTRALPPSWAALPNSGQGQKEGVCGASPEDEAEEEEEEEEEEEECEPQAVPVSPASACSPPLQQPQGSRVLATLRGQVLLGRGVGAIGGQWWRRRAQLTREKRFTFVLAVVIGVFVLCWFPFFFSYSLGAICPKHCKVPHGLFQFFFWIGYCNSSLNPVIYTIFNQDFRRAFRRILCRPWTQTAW
The experiment in a line: The compound was tested for alpha-adrenergic activity against alpha-2 adrenergic receptor from guinea pig vas deferens. More on the design: species or system Cavia porcellus. The conditions noted are these: target entry is the homologue from another species.

Experiment [10] addresses Beta-2 adrenergic receptor (Cavia porcellus) (UniProt Q8K4Z4).
Experiment [11] addresses T3, Alpha-1A adrenergic receptor (Rattus norvegicus). The experiment in a line: Intrinsic activity expressed as ratio of maximum responses to the compound to the maximum response to norepinephrine; IN-Inactive up to a concentration of 1*10e-5 M. It counts as functional. Summed up: as §1
The target in experiment [12] is T4, Adrenergic receptor alpha-2 (Homo sapiens). The following applies: Cavia porcellus. This is another data set of the same source.
Experiment [13] deals with T3, Alpha-1A adrenergic receptor (Rattus norvegicus). The source holds these as a separate data set.
Experiment [14] has the same target. The source holds these as a separate data set.
The target is the same in experiment [15]. The source holds these as a separate data set.
The target in experiment [16] is T4, Adrenergic receptor alpha-2 (Homo sapiens). Description: The compound was tested for alpha-adrenergic activity against alpha-2 adrenergic receptor from guinea pig vas up to a concentration of 1*10e-3 M. The conditions noted are these: Cavia porcellus; target entry is the homologue from another species.
The target in experiment [17] is T3, Alpha-1A adrenergic receptor (Rattus norvegicus). The experiment in a line: The compound was tested for alpha-adrenergic activity against Alpha-1 adrenergic receptor from rat aorta;IN- Inactive up to a concentration of 1*10e-3 M. Summed up:
as §1

Experiment [18] shares this target. Description: Intrinsic activity expressed as ratio of maximum responses to the compound to the maximum response to norepinephrine; IN-Inactive up to a concentration of 1*10e-3 M. It is filed as functional. Summed up: as §1

The structures appear in SMILES notation. Activity calls are given as the source filed them.

Chain of Beta-2 adrenergic receptor (Q8K4Z4 whole entry): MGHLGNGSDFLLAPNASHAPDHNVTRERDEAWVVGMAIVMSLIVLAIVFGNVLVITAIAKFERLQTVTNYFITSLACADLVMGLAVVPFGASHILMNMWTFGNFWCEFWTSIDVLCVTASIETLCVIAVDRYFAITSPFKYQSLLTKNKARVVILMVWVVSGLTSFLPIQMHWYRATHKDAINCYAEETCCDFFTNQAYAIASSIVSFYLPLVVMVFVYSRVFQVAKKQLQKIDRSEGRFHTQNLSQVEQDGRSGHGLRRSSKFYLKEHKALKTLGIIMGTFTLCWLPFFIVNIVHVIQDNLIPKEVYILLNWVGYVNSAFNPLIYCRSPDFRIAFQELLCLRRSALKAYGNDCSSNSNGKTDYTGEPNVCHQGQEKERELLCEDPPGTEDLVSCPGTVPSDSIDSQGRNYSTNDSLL
Chain of Beta-2 adrenergic receptor (Cavia porcellus) (Q8K4Z4 whole entry, looked up): as the sequence (Q8K4Z4 whole entry) above

Take `C/C(=N\OCC(O)CNC(C)(C)C)c1cc(Cl)c(OC(C)C2=NCCN2)c(Cl)c1` (stereo unspecified): the Kb in experiment [1] was 3.98 µM; in [2] it was 1.45 µM; in experiment [3] it was 1.48 µM; in experiment [4], 15.8 µM. The Intrinsic activity result in experiment [5] was “inactive”. In experiment [6], the pA2 result was “inactive”. This compound displayed a pD2 in experiment [7] of 3.93. Besides, the pD2 entry in experiment [8] was “inactive”.
`CC(C)(C)NCC(O)COc1cc(Cl)c(NC2=NCCN2)c(Cl)c1` (stereo unspecified) gave a pA2 in experiment [9] of 5.12. Moreover, the figures for the Kb in experiment [1], in experiment [2] and in experiment [3] were greater than 63.1 µM, greater than 100 µM and 50.1 µM, respectively. Moreover, in experiment [5], the Intrinsic activity result was “inactive”. In experiment [7], the pD2 came to 3.52. The pD2 entry in experiment [8] was “inactive”. In experiment [10], the pA2 result is “inactive”.
On to `CC(C)(C)NCC(O)COCC1CN=C(Nc2c(Cl)cccc2Cl)N1` (stereo unspecified), for which the Kb is greater than 10 µM in experiment [2] and 1.02 µM in experiment [3]. In addition, the Intrinsic activity entry in [11] was “inactive”. For the same compound, the pA2 result in experiment [12], in experiment [13] and in [10] was “inactive” throughout. This compound also displayed a pD2 in experiment [7] of 6.4. In addition, the pD2 result in experiment [14] is “inactive”.
For `Clc1cccc(Cl)c1NC1=NCCN1`, the pD2 in experiment [15] came out at 7.84.
For the compound `C/C(=N\OCC(O)CNC(C)(C)C)c1cc(Cl)c(NC2=NCCN2)c(Cl)c1` (single isomer, unassigned; (+)) [listing 1 of 2 here], the Kb in experiment [1] is 7.94 µM; in [2], 50.1 µM; in experiment [3], 50.1 µM; in experiment [4], 79.4 µM.
Regarding `C/C(=N\OCC(O)CNC(C)(C)C)c1cc(Cl)c(NC2=NCCN2)c(Cl)c1` (single isomer, unassigned; (+)) [listing 2 of 2 here], the pA2 entry in experiment [16] is “inactive”. For the same compound, the pD2 result in [17] was “inactive”. Besides, the Intrinsic activity entry in experiment [18] was “inactive”. For the same compound, the pD2 in experiment [7] amounted to 5.1.
For the compound `C/C(=N\OCC(O)CNC(C)(C)C)c1cc(Cl)c(NC2=NCCN2)c(Cl)c1` (stereo in doubt; 3) [listing 1 of 2 here], the Kb is 4.07 µM in experiment [1], 39.8 µM in experiment [2], 39.8 µM in experiment [3] and 100 µM in [4].
For the compound `C/C(=N\OCC(O)CNC(C)(C)C)c1cc(Cl)c(NC2=NCCN2)c(Cl)c1` (stereo in doubt; 3) [listing 2 of 2 here], the pA2 entry in experiment [16] was “inactive”. In addition, the pD2 entry in [17] is “inactive”. The Intrinsic activity entry in experiment [18] is “inactive”. Also, in experiment [7], the pD2 is 4.63.
With `C/C(=N\OCC(O)CNC(C)(C)C)c1cc(Cl)c(NC2=NCCN2)c(Cl)c1` (stereo in doubt; (-)-3) [listing 1 of 2 here], the Kb in [1] was 12.6 µM; in experiment [2], 25.1 µM; in experiment [3], 50.1 µM; in experiment [4], 100 µM.
In the case of `C/C(=N\OCC(O)CNC(C)(C)C)c1cc(Cl)c(NC2=NCCN2)c(Cl)c1` (stereo in doubt; (-)-3) [listing 2 of 2 here], the pA2 entry in [16] was “inactive”. In addition, the pD2 result in [17] is “inactive”. Moreover, the Intrinsic activity entry in experiment [18] is “inactive”. In addition, the pD2 in experiment [7] stood at 4.9.
As for `Clc1cccc(Cl)c1N=C1NCCN1` [CLONIDINE], the values for the Kb in experiment [2] and in experiment [3] were 63.1 µM and 39.8 µM, respectively.
